Screening results (PubChem BioAssay)
Compounds with a hit are over-represented: about 4.8% of the library has one in this group of screens.
PAFAH2 inh = inhibitors of human PAFAH2; Q99487; recombinant PAFAH2, FP-rhodamine activity probe, fluorescence polarization; inhibition, % at 3.39 µM; 340,000 tested, 0.99% active;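 active means inhibition above the mean over all tested compounds plus 3 SD, cut at about 30% in these data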;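 further: inhibitors block probe labeling of enzyme so polarization drops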
UCH37 inh = inhibitors of human deubiquitinating enzyme UCH37; inhibition, % (test concentration not listed); Q9Y5K5; 330,000 tested, 0.33% active; purified proteasome/UCH37, Ub-AMC cleavage fluorescence; AID 588478;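 active means mean inhibition over replicate wells above about 20%, limit read from the data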
Target sequence (Q9Y5K5 whole entry, looked up): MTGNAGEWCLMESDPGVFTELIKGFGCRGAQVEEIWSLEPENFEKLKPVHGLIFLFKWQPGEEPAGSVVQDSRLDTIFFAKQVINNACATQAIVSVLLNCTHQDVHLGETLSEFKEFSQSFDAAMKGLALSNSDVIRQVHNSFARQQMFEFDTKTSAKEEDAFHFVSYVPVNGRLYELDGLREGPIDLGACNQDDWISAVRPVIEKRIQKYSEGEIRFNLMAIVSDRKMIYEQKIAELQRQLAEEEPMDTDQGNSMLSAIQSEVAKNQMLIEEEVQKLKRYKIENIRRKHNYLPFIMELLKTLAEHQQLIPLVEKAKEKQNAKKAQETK
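Material: human UCH37 enzyme supplied as purified proteasome complex / Amount: 0.15 nM proteasome as dispensed / Buffer or medium: pH 7.4 Tris-HCl (50 mM) with ovalbumin, ATP-MgCl2, DTT / Times: preincubation 30 min, reaction 25 min, room temperature / Technique: AMC fluorescence from Ub-AMC cleavage, excitation 355 nm, emission 460 nm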
PAFAH1B2 FP inh = blocks human PAF acetylhydrolase 1b catalytic subunit 2; 340,000 tested, 1.2% active; recombinant PAFAH1B2, FP-rhodamine activity probe, fluorescence polarization; inhibition, % at 3.39 µM;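 active means inhibition above the mean of all tested compounds plus 3 SD, cut at about 24% in these data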
Target sequence (P68402 whole entry, looked up): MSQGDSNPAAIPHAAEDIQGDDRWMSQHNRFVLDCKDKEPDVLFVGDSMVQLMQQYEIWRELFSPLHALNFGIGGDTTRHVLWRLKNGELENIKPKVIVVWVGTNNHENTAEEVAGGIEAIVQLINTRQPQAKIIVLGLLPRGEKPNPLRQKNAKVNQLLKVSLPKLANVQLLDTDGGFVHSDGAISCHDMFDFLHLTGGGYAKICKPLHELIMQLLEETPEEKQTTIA
pPAFAH FP inh = pPAFAH (human) enzyme inhibition | inhibition, % at 3.39 µM | recombinant pPAFAH, FP-rhodamine probe fluorescence polarization | AID 463082 | Q13093 | 330,000 tested, 1.5% active;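 active means inhibition above the mean inhibition across the screen plus 3 SD, cut at about 25% in these data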;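 further: inhibitors block binding of the rhodamine activity-based probe so polarization drops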
PAFAH1B3 FP inh = blocks human PAF acetylhydrolase 1B catalytic subunit 3 | recombinant PAFAH1B3, FP-rhodamine probe, fluorescence polarization | 340,000 tested, 0.28% active | Q15102 | inhibition, % at 3.39 µM;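 active means inhibition above the screen-wide average of all tested compounds plus 3 SD, cut at about 25% in these data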
NR3A LBD binder = NR3A (human) ligand-binding domain modulation; NR3A LBD differential scanning fluorimetry, Tm shift; 0% = protein alone, 100% = glycine-bound protein; AID 1259313; Tm shift relative to glycine control, % at 25 µM; 340,000 tested, 2.5% active;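 active means melting temperature shift of at least 10% of the positive control shift, at one fixed dose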
Hits are given with their value; n = inactive; x = no result shown; ! = repeats disagree.

SMILES | PAFAH2 inh | UCH37 inh | PAFAH1B2 FP inh | pPAFAH FP inh | PAFAH1B3 FP inh | NR3A LBD binder
O=C(CC(=O)NN=Cc1c(Cl)cccc1Cl)NCc1cccnc1 | x | n | x | x | x | x
Cc1ccc(NC(=O)c2cc(-c3ccc(C)c(C)c3O)n[nH]2)cc1C | n | n | n | n | n | 35
FC(F)Oc1ccc(C=Nn2c(Cc3ccc(Br)cc3)n[nH]c2=S)cc1 | x | n | x | x | x | x
CN1CCN(C(=S)Nc2ccc(Cl)c(Cl)c2)CC1 | n | n | n | n | n | 13
Cc1cccc(N=Cc2nc(-c3ccccc3Br)oc2O)n1 | x | n | x | x | x | x
CC(=NNC(=O)c1ccoc1C)c1ccc(Cl)s1 | x | n | x | x | x | x
COc1cc(/C=C2/C(=O)ON=C2c2ccccc2)ccc1O | n | n | n | n | n | 11
CC(=O)Nc1ccc(C#Cc2ccc(NC(C)=O)cc2)cc1 | n | n | n | n | n | 29
CCCn1nc(NC(=O)CC)c2cc3cccc(C)c3nc21 | n | x | n | n | n | 11.8
COc1ccc(OC)c(NC(=O)c2cc(-c3cc(C)ccc3O)n[nH]2)c1 | n | n | n | x | n | 37.4
O=C(NN=Cc1ccc(Br)s1)c1ccccn1 | x | n | x | x | x | x
CCOC(=O)C=c1sc(=Cc2ccc(-c3ccccc3)cc2)c(=O)n1CC(=O)NCc1ccc2c(c1)OCO2 | x | n | x | x | x | x
C/C(=N/Nc1ccnc2cc(Cl)ccc12)c1ccc(O)cc1 | n | x | n | n | n | 14
O=C(Nc1ccc(Cl)cc1)Nc1ccc(-c2cnco2)cc1 | n | n | n | n | n | 37.2
O=C(N/N=C\c1ccc(F)cc1)c1csnn1 | n | x | n | n | n | 12
Cc1ccc(NCN2C(=O)C(=O)c3ccccc32)nc1 | n | n | n | n | n | 13.1
CCC(CCC(=O)Nc1cccc([N+](=O)[O-])c1)C(=O)O (centres undefined) | n | n | n | n | n | n
COC(=O)N/N=C/c1cc(N=Nc2ccccc2Cl)ccc1O | n | x | n | n | n | n
COc1ccc(CNc2cc(C)ccn2)cc1 | n | n | n | n | n | 10
COCC(C)n1c(C)cc(C(=O)COC(=O)CN=C2NS(=O)(=O)c3ccccc32)c1C (centres undefined) | n | n | n | n | n | 10
COc1cccc(N2CCN(CC(=O)Nc3ccc(SC(F)F)cc3)CC2)c1 | n | n | n | n | n | n
O=C(Nc1ccc(Cl)cc1)Nc1ccon1 | n | n | n | n | n | 14.3
COC(=O)c1cc2occc2n1CC(=O)Nc1cc(OC)cc(OC)c1 | n | n | n | n | n | 11.3
COc1ccc(NC(=O)CN2CCN(c3ccc(F)cc3)CC2)cc1 | n | n | n | n | n | n
COc1ccc2nc(Nc3nc(C)c(C(C)=O)s3)sc2c1 | n | n | n | n | n | 11
SMILES | PAFAH2 inh | UCH37 inh | PAFAH1B2 FP inh | pPAFAH FP inh | PAFAH1B3 FP inh | NR3A LBD binder
Cc1ccc(N(CC(=O)N2CCCCCC2)S(C)(=O)=O)cc1Cl | n | n | n | n | n | n
COc1cccc(C=Nn2c(C)nnc2C)c1OC | x | n | x | x | x | x
O=C(Nc1ccncc1)Nc1ccc(Cl)cc1 | n | n | n | n | n | 26.1
O=C(O)c1cccc(S(=O)(=O)Nc2ccc(N3CCCCC3)cc2)c1 | n | n | n | 26.7 | n | n
FC(F)(F)c1cnc(NN=Cc2ccncc2)c(Cl)c1 | x | n | x | x | x | x
CSCCC(NS(=O)(=O)c1ccc(Cl)cc1)C(=O)OCc1cccc(Cl)c1 (centres undefined) | n | n | 32.6 | n | n | n
N#CC1=C(N)Oc2cc(N)ccc2C1c1ccc(F)cc1 (centres undefined) | n | n | n | n | n | n
Oc1oc(-c2cccc3ccccc23)nc1/C=N/c1nccs1 | n | x | n | n | n | 10.8
COc1ccc(C2C(C#N)=C(N)Oc3cc(N)ccc32)cc1 (centres undefined) | n | n | n | x | n | n
CSc1sc(C#N)c2c1C(=NO)CCC2 | x | n | x | x | x | x
O=C1N=c2ccccc2=C1c1sc(=S)n(NC(=O)c2ccccc2)c1O | n | x | n | n | n | 31
CC(=O)Nc1ccc(S(=O)(=O)Nc2nc3ccccc3nc2Nc2ccc(S(N)(=O)=O)cc2)cc1 | n | n | n | n | n | 27
CCNC(=O)COC(=O)/C=C/c1cccc(F)c1 | n | n | n | n | n | n
Cc1ccc(S(=O)(=O)NCCC2=CCCCC2)cc1C(N)=O | n | n | n | n | n | n
COc1cc(-c2nc(-c3ccc4c(c3)-c3ccccc3S4(=O)=O)c(-c3ccccc3)[nH]2)cc(OC)c1O | n | n | n | 27.2 | n | n
COC(=O)c1ccc(C(=O)Nc2ccc3nc(-c4cccnc4)[nH]c3c2)cc1 | n | n | n | n | n | n
Nc1ccc(C(=O)Nc2ccc3nc(-c4cccnc4)[nH]c3c2)cc1 | n | n | n | n | n | 12.6
CCn1c(CNC(=O)COc2ccc(C(C)C)cc2)nnc1SCC(=O)Nc1ccccc1C(C)C | n | n | n | 29.9 | n | n
CC(=NNC(=O)c1cccnc1)c1ccc(C)c([N+](=O)[O-])c1 | x | n | x | x | x | x
C(=Nc1nc2ccccc2n1Cc1ccccc1)c1cccs1 | x | n | x | x | x | x
CC(C)(C)c1ccc(OCC(=O)Nc2cccc(S(=O)(=O)NC3=NCCCCC3)c2)cc1 | n | n | n | n | n | n
O=C(O)C1C2C=CC3(CN(C/C=C/c4ccccc4)C(=O)C13)O2 (centres undefined) | n | n | n | 31 | n | n
COc1ccc(OC)c(C=NNC(=O)CC(=O)NCCc2ccccc2)c1 | x | n | x | x | x | x
Cc1ccc(C)c(NC(=S)NC(C)C(c2cccs2)N2CCOCC2)c1 (centres undefined) | n | n | n | n | n | n
Fc1ccccc1CNC(=S)Nc1cccc(C(F)(F)F)c1 | n | n | n | n | n | 14.0
SMILES | PAFAH2 inh | UCH37 inh | PAFAH1B2 FP inh | pPAFAH FP inh | PAFAH1B3 FP inh | NR3A LBD binder
COc1ccc(NS(=O)(=O)c2cccc(C(=O)NCC(c3ccc(OC)cc3)N3CCOCC3)c2)cc1 (centres undefined) | n | x | n | 32.0 | n | n
COc1cc(/C=C/C(=O)OCC(=O)Nc2ccc(NC(C)=O)cc2)cc(S(=O)(=O)N2CCc3ccccc32)c1OC | n | n | n | n | n | n
CCCn1nc(NS(=O)(=O)c2cccc3nonc23)c2cc3cccc(C)c3nc21 | n | n | n | 29.1 | n | n
CC(C)C(=O)Nc1ccc(Nc2ccccc2)cc1 | n | n | n | n | n | 26.1
OC(c1nc2ccccc2[nH]1)C(O)c1nc2ccccc2[nH]1 (centres undefined) | n | n | n | n | n | n
CCCCn1c(CN(Cc2ccccc2)Cc2ccccc2)nc2c1c(=O)n(C)c(=O)n2C | n | n | n | n | n | 25.2
O=C(OCc1nc2ccsc2c(=O)[nH]1)c1ccco1 | n | n | n | n | n | n
O=C(NN=C/C=C\c1ccccc1[N+](=O)[O-])c1ccncc1 | x | n | x | x | x | x
Cc1cc2nc(CCN(Cc3cccnc3)C(=S)Nc3ccc(F)cc3)[nH]c2cc1C | n | n | n | n | n | 26.7
CC(=O)c1ccc(NC(=O)Nc2ccncc2)cc1 | n | n | n | n | n | n
Nc1ccc2c(c1)Cc1cc(Cl)c(Cl)cc1-2 | n | n | n | x | n | 15
O=C(Nc1ccc(Br)cc1)c1ccc(N2C(=O)C3CCCCC3C2=O)cc1 (centres undefined) | n | n | n | n | n | n
